The source of these data is PubChem BioAssay.

A short description of assay [1]: inhibitors of TNFa-induced NFkB p65 translocation, primary screen, imaging, HUVEC, MLSMR starter and 10KST1 sets (AID 438).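 For inhibition: signal is the nuclear over cytoplasmic p65 intensity ratio per well.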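 Note: compound added about 3h40 before a 20 min TNFalpha stimulation.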 The note with it: HUVEC TNFa-induced p65 nuclear translocation; cell count: measured here: nuclei count (cytotoxicity indicator), at 2.08 µM; inhibition: at 2 µM, stronger effect = higher value, 0% TNFa-plus-vehicle, 100% no-TNFa wells.
Assay [2] can be described thus: endothelial E-selectin expression blockers – imaging, HUVEC, immunofluorescence, MLSMR starter and 10KST1 sets, primary screen (AID 487;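 active = visually confirmed hit in the image check and inhibition above 20%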;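 for inhibition: signal is fraction of cell area covered by stained E-selectin grains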;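 for nuclei count: 100% = median nuclei count of all wells on the same plate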). Particulars: HUVEC TNFalpha-induced E-selectin immunofluorescence imaging, at 2 µM; inhibition: stronger effect = higher value; nuclei count: measured here: cell number, toxicity.
A short description of assay [3]: Primary imaging screen for DUSP6 inhibitors that restore phospho-Erk in transfected HeLa cells, chemical complementation (AID 609;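 active = compounds giving at least 50% inhibition in the cell-based MKP-3 phosphatase rescue imaging test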;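 for inhibition: phospho-Erk level distribution per well compared with pooled transfected vehicle control wells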). The note with it: HeLa MKP-3 transfected, phospho-Erk imaging KS statistic, at 10 µM, cells stimulated with TPA for 15 min.
The target of assay [4] is Dual specificity protein phosphatase 6 (Homo sapiens) (UniProt Q16828). The assay is described as above. The note with it: HeLa MKP-3 transfected, phospho-Erk imaging KS statistic; at 10 µM; stronger effect = higher value; cells stimulated with TPA for 15 min.
Assay [5] has as its target Voltage-gated potassium channel subunit beta-2 (Rattus norvegicus) (UniProt P62483). Nature of the assay: inhibitors of rat Kvbeta2 reductase activity – biochemical, NADPH fluorescence, primary screen (AID 622;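 active = fluorescence slope higher than the sample average by over 3 SD, cut at about -0.22 in these data, passing the limit was not always enough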;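 note: slope of raw intensity against log time taken from 70 to 1610 s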). Particulars: recombinant KvBeta, 4-cyanobenzaldehyde reduction, at 10 µM, stronger effect = higher value.
The target is the same in assay [6]. Nature of the assay: enhancers of rat Kvbeta2 NADPH turnover – biochemical, NADPH fluorescence, primary screen (AID 623;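 active = NADPH fluorescence slope more negative than the mean of all samples by about 3 SD, 99.7% confidence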;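 note: fluorescence intensity change per second fitted from 20 to 320 s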). Particulars: Recombinant KvBeta, NADPH fluorescence decrease slope, 10 min; at 10 µM; stronger effect = lower value.
In assay [7] the target is Alpha-2C adrenergic receptor (Homo sapiens) (UniProt P18825). The experiment in a line: compounds altering alpha2C-coupled GIRK flux – cell-based, HEK293 alpha2C/GIRK1/2, thallium flux, primary screen (AID 624;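 active = fluorescence slope after compound addition differing from the mean of all screened samples at 99.7% confidence, in either direction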;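 note: slope of fluorescence ratio to pre-addition baseline per second over 15 to 24 s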). Particulars: thallium flux BTC fluorescence, at 10 µM, actives lie on both sides.
Assay [8] can be described thus: inhibitors of larval lipid processing in zebrafish, primary screen, whole organism, PED6 fluorescence, gall bladder and intestine (AID 686;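 active = a full or partial loss of lipid-probe fluorescence in the fish gall bladder, intestine or both, judged by eye; inactive = no fluorescence loss, or compound toxic to the fish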;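 note: signal comes from phospholipase A2 cleavage of quenched PED6 carried via bile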). The note with it: Zebrafish larvae PED6 lipid processing, fluorescence scoring; screened at 20 µM (by protocol). The procedure, abridged: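 Doses: 20 µM single dose. Test system: live zebrafish larvae aged 5-7 days, whole organism. Quantity: five larvae per well. Measured by: By-eye fluorescence microscopy. Reagent: ingested quenched lipid PED6 at 100 nM. Read-out: visual per-well fluorescence inhibition score. Times: overnight exposure of larvae to compound plus PED6.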

Assay [9] can be described thus: loss of swimming-algae plug formation – whole organism, Chlamydomonas reinhardtii, WT vs cilia-less mutant, absorbance, 96-well, primary screen (AID 463189;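 active = inhibition at or above 50% relative to wild type and mutant plate controls; inactive = inhibition below 50%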;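 note: 0% = wild type cc124 cells in DMSO and 100% = ciliumless bld1 mutant cells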). Particulars: Chlamydomonas reinhardtii gravitaxis, OD600 absorbance, 2 days; at 10 µM; stronger effect = higher value.
Where [10] appears, read: measured here: cell density z-score.
Where [11] appears, read: measured here: nuclear c-Myc green intensity z-score.
Where [12] appears, read: measured here: nuclear pErk red intensity z-score, stronger effect = higher value.

The source made the active and inactive calls.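 Rule for the calls, unless noted: active = inhibition above 20% together with a positive visual image hit; inconclusive = visual image hit but inhibition not above 20%; inactive = no visual image hit.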

Chain of Voltage-gated potassium channel subunit beta-2 (Rattus norvegicus) (P62483 whole entry, looked up): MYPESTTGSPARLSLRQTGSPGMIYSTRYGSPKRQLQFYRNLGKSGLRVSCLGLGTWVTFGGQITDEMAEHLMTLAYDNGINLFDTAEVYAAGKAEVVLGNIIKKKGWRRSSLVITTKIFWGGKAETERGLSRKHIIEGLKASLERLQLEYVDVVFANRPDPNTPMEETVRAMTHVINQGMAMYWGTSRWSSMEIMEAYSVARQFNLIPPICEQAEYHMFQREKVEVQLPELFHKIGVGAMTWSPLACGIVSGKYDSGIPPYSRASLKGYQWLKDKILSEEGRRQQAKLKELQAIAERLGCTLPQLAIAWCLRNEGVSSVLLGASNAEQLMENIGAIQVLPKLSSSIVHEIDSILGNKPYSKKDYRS
Chain of Dual specificity protein phosphatase 6 (Homo sapiens) (Q16828 whole entry, looked up): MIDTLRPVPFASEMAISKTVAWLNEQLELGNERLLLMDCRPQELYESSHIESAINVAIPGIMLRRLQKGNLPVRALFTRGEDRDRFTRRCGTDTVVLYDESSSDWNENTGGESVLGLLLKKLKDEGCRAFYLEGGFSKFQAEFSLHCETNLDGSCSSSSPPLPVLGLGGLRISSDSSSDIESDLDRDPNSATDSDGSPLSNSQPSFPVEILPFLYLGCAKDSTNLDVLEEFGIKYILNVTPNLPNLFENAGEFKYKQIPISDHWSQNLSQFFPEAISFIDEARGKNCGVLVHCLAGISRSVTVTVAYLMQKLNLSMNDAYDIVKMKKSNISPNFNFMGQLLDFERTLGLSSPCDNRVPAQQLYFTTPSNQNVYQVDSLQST
Chain of Alpha-2C adrenergic receptor (Homo sapiens) (P18825 whole entry, looked up): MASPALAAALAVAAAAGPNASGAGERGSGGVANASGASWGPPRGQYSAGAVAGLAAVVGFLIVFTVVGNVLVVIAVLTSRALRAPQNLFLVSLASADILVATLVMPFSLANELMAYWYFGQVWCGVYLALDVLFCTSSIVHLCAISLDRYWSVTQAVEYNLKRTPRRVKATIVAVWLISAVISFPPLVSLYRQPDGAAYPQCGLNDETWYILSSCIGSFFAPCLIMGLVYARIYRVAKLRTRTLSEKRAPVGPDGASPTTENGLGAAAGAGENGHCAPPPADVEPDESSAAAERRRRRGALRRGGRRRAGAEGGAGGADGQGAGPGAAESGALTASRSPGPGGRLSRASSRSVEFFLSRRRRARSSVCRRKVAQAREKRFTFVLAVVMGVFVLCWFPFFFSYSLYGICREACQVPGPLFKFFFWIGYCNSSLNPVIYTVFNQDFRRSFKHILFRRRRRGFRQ

For `CCC(=O)OC1=C2C(=Nc3c(c(=O)n(C)c(=O)n3C)C2c2ccccc2)c2ccccc21` (stereo unspecified), the cell count in assay [1] is 509. Besides, the inhibition was -2.9% (inactive) in assay [1], -57.1% (inactive) in [2], 1.9e-07% (inactive) in assay [4] and 15.5% (inactive) in [9]. The molecule also gave a nuclei count in assay [2] of 75.2%. Also, the z-score in assay [3] (setting [10]) is -0.341; in assay [3] (setting [11]) it was 0.242; in assay [3] (setting [12]), 0.679. Also, in assay [5], the fluorescence slope is -0.505 (inactive). In assay [6], the NADPH fluorescence slope was -5.2e-05 (inactive). The slope in [7] is 0.00546 (inactive). Besides, the result in [8] was inactive.

With `CCN(CC)CCN1C(=O)C(=O)/C(=C(/O)c2ccc(Cl)cc2)C1c1ccncc1` (stereo unspecified), in [1], the cell count stood at 358. Besides, the inhibition was 3.7% (inactive) in assay [1], -38.6% (inactive) in [2], 26.6% (inactive) in assay [4] and 21.1% (inactive) in [9]. In addition, the nuclei count in assay [2] was found to be 64.8%. The z-score was -0.384 in assay [3] (setting [10]), 0.846 in assay [3] (setting [11]) and -1.58 in [3] (setting [12]). In addition, the fluorescence slope in assay [5] is -0.357 (inactive). The NADPH fluorescence slope in [6] was -2e-05 (inactive). Moreover, in assay [7], the slope was 0.00633 (inactive). The molecule was classed as inactive in [8].

For `Cc1ccc(C2C(C(=O)c3cc4ccccc4o3)=C(O)C(=O)N2CCCN(C)C)cc1` (stereo unspecified), in assay [1], the cell count was determined as 445. The inhibition is -4.5% (inactive) in assay [1], -30.5% (inactive) in assay [2], -2.91% (inactive) in [4] and -1.22% (inactive) in assay [9]. The molecule also yielded a nuclei count in assay [2] of 161%. Besides, the z-score in [3] (setting [10]) was -0.136; in assay [3] (setting [11]), -1.28; in [3] (setting [12]), 0.773. In addition, in [5], the fluorescence slope is -0.414 (inactive). In assay [6], the NADPH fluorescence slope is -4.9e-05 (inactive). For the same molecule, in [7], the slope is 0.00603 (inactive). For the same molecule, the molecule was called inactive in [8].

Turning to `CCOc1nc(SC(C(C)=O)C(=O)Nc2ccccc2)nc(N(C)C)n1` (stereo unspecified), the cell count in [1] was determined as 302. For the same molecule, the inhibition in [1] is -20.6% (inactive); in assay [2] it was 10.9% (inactive); in assay [4], 10.5% (inactive); in assay [9], -7.41% (inactive). The nuclei count in assay [2] amounted to 91.5%. Moreover, the z-score in [3] (setting [10]) is 0.486; in [3] (setting [11]), -0.655; in assay [3] (setting [12]) it was -1.33. In assay [5], the fluorescence slope was -0.456 (inactive). Besides, the NADPH fluorescence slope in assay [6] is -9.6e-06 (inactive). Besides, in assay [7], the slope was 0.00845 (inactive). The molecule was classed as inactive in [8].

For the molecule `CCN(CC)c1ccc2cc(-c3nnc(-c4ccncc4)o3)c(=O)oc2c1`, in [1], the cell count was 490. The inhibition in [1] was -5.2% (inactive); in assay [2], -87.1% (inactive); in [4], 72.4% (inactive); in assay [9], 6.54% (inactive). This molecule also yielded a nuclei count in assay [2] of 137%. Moreover, the z-score in [3] (setting [10]) was -0.456; in [3] (setting [11]), 1.6; in [3] (setting [12]), 0.914. In assay [5], the fluorescence slope is -0.436 (inactive). In addition, in assay [6], the NADPH fluorescence slope is -0.000104 (inactive). The slope in [7] is 0.00165 (inactive). Further, the result in assay [8] was inactive.

As for `Cc1c(NC(=O)C(CC(=O)O)NCc2ccco2)c(=O)n(-c2ccccc2)n1C` (stereo unspecified), the cell count in [1] came out at 357. In addition, the inhibition in assay [1] is -8% (inactive); in assay [2] it was -112% (inactive); in assay [4], -5.26% (inactive); in assay [9], -0.003% (inactive). The nuclei count in [2] was 164%. In addition, the z-score in [3] (setting [10]) is -0.725; in assay [3] (setting [11]), 2.03; in assay [3] (setting [12]) it was 1.41. The fluorescence slope in [5] was -0.44 (inactive). In assay [6], the NADPH fluorescence slope is -0.000144 (inactive). Further, the slope in [7] is 0.00721 (inactive). For the same molecule, in [8], the call was inactive.

For the molecule `CC1(C)CC(=O)C(C=NCC(O)c2ccccc2)=C(O)C1` (stereo unspecified), the cell count in assay [1] was determined as 461. The inhibition in assay [1] was -12.7% (inactive); in [2], -181% (inactive); in [4] it was 4.37% (inactive); in assay [9], 14.3% (inactive). In assay [2], the nuclei count was found to be 204%. For the same molecule, the z-score is -1.15 in assay [3] (setting [10]), 1.23 in assay [3] (setting [11]) and 0.572 in assay [3] (setting [12]). The fluorescence slope in assay [5] is -0.354 (inactive). In addition, in [6], the NADPH fluorescence slope is -1.9e-05 (inactive). In addition, in [7], the slope is 0.00522 (inactive). Further, the outcome in assay [8] was inactive.

In general, inhibition refers to the change of the read-out against control, counted positive when it falls.
